Experimental data taken from ChEMBL document CHEMBL4257503, “N-Acetyl-3-aminopyrazoles block the non-canonical NF-kB cascade by selectively inhibiting NIK” (Medchemcomm, 2018).

Legend:
[1] = molecular target: T1, Inhibitor of nuclear factor kappa-B kinase subunit beta (Homo sapiens, UniProt O14920); test: Inhibition of recombinant human full-length N-terminal GST-fused/His6-tagged IKKbeta (M1 to S756 residues) expressed in Sf9 insect cells using ERLLDDRHDSGLDSMKDEE peptide as substrate measured after 60 mins by ADP-Glo kinase assay
T1 sequence (O14920 whole entry): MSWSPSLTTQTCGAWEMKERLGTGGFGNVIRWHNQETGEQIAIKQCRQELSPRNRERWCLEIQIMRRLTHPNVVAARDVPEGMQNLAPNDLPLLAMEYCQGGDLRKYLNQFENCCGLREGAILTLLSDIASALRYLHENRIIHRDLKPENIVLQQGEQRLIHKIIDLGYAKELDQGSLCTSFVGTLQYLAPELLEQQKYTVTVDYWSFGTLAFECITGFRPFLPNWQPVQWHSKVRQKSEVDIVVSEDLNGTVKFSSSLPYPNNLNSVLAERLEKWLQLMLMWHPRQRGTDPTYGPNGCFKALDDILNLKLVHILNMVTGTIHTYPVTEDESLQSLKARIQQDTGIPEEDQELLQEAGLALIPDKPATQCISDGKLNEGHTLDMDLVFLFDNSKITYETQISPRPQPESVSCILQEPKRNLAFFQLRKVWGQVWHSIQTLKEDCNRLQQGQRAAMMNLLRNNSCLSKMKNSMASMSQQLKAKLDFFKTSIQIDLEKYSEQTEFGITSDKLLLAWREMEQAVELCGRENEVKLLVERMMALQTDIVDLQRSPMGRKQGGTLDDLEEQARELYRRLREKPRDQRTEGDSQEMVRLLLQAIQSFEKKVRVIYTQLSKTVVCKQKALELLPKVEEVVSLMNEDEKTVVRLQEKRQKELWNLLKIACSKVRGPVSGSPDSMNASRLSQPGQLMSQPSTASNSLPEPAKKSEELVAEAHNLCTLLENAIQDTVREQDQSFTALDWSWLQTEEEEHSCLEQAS

[2] = molecular target: T2, Inhibitor of nuclear factor kappa-B kinase subunit epsilon (Homo sapiens, UniProt Q14164); test: Inhibition of recombinant human full-length N-terminal GST-fused/His6-tagged IKKepsilon (M1 to V716 residues) expressed in Sf9 insect cells using ERLLDDRHDSGLDSMKDEE peptide as substrate measured after 60 mins by ADP-Glo kinase assay
T2 sequence (Q14164 whole entry): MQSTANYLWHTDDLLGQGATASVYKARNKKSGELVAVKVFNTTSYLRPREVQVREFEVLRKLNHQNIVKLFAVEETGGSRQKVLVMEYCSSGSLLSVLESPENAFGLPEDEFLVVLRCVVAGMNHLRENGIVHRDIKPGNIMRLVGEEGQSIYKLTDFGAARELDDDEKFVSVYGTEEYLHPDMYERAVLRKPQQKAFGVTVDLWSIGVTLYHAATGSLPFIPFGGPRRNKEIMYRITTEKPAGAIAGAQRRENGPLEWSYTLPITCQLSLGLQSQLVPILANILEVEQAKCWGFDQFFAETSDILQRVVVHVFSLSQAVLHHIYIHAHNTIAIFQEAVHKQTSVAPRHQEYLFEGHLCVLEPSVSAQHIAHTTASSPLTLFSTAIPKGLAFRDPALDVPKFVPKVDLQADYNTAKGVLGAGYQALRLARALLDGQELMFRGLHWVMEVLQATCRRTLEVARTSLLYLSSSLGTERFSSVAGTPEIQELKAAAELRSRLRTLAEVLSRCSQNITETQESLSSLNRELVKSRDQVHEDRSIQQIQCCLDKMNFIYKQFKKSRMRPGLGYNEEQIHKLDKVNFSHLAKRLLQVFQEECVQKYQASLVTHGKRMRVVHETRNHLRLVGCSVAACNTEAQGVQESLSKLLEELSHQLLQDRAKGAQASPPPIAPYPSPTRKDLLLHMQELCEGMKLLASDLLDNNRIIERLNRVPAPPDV

[3] = molecular target: T3, Mitogen-activated protein kinase kinase kinase 14 (Homo sapiens, UniProt Q99558); test: Inhibition of recombinant human full-length N-terminal GST-fused/His6-tagged NIK (M1 to P947 residues) expressed in Sf9 insect cells using AKDVDQGSLCTSFVGTLQY peptide as substrate measured after 60 mins by ADP-Glo kinase assay
Target sequence in this assay (Q99558 whole entry, the tested form may be a part): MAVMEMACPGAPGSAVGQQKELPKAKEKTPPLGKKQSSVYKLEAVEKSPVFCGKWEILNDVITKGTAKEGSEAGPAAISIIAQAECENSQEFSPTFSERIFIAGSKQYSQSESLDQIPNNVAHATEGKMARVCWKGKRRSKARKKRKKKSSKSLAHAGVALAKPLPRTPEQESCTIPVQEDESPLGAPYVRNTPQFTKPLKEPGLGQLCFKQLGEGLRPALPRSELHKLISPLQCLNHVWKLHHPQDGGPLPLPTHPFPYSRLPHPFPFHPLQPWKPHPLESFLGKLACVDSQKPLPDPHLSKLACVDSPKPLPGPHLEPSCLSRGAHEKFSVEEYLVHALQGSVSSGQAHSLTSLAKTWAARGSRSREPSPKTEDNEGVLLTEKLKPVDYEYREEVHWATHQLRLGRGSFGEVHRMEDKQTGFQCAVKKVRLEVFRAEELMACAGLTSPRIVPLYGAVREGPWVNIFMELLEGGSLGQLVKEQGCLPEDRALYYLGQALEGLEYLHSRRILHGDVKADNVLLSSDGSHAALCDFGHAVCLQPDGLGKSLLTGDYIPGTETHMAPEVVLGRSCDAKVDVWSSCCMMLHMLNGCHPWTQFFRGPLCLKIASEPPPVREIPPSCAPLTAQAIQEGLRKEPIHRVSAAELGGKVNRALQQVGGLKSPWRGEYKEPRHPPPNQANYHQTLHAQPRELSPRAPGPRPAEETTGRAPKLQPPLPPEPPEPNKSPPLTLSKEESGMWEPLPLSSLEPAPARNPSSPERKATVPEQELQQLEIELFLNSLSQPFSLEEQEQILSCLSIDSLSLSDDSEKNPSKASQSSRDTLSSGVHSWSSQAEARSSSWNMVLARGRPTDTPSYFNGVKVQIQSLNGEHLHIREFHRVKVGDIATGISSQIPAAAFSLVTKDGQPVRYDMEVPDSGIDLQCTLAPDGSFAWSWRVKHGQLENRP

[4] = molecular target: T4, Inhibitor of nuclear factor kappa-B kinase subunit alpha (Homo sapiens, UniProt O15111); test: Inhibition of recombinant full length human His-tagged IKKalpha expressed in baculovirus expression system using ERLLDDRHDSGLDSMKDEE peptide as substrate measured after 60 mins by ADP-Glo kinase assay
T4 sequence (O15111 whole entry): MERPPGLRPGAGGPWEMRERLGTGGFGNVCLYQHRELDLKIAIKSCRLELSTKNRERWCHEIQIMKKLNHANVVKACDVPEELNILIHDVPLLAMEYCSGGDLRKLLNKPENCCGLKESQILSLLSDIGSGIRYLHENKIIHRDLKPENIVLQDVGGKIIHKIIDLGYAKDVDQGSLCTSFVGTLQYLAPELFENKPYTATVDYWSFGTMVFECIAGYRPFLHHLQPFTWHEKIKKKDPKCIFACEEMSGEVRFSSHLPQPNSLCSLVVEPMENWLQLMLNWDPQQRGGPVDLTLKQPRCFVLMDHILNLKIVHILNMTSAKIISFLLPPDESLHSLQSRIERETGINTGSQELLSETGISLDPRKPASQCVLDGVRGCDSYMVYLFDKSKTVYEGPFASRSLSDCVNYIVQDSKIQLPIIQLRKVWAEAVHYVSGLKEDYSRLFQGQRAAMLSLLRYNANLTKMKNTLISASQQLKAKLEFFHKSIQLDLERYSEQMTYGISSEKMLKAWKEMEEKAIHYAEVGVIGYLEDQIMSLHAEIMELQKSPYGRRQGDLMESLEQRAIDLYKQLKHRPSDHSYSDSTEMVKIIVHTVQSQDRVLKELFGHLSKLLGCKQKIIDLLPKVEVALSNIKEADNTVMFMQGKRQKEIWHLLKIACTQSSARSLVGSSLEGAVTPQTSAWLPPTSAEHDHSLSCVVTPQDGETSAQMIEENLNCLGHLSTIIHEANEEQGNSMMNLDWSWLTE
Procedure, shortened: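 Recombinant human IKKα, peptide substrate 100 µM, enzyme 8 ng/µL, ATP 1 µM in Tris-HCl pH 7.5 buffer with MgCl2, MnCl2, DTT, Na3VO4, BSA; 25°C, 60 min; ADP-Glo luminescence. Ten concentrations 0.005–100 µM; IC50 by nonlinear regression; means ± SD of three independent experiments.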

[5] = molecular target: T3, Mitogen-activated protein kinase kinase kinase 14; test: Inhibition of NIK-induced NFkappaB activation in human EJM cells at 20 uM after 6 hrs by dual luciferase reporter gene assay relative to control; type: cell-based
Target sequence in this assay (Q99558 whole entry, looked up, the tested form may be a part): as the sequence (Q99558 whole entry, the tested form may be a part) above

MDA-MB-231 [6] = test: Inhibition of NFkappaB activation in human MDA-MB-231 cells at 50 uM after 6 hrs by dual luciferase reporter gene assay relative to control; type: cell-based
Procedure, shortened: (§1)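 Cells were nucleofected with the pGL4.32 NF-κB-RE firefly luciferase and pGL4.74 TK-Renilla plasmids (3 µg, 10:1 ratio) and cultured for 24 h at 37 °C. Compound (10, 25, 50 or 100 µM) was then added for 6 h. Firefly luminescence was normalised to Renilla from the same sample and expressed as % of vehicle control. Means ± SD of three independent experiments.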

Homo sapiens [7] = species on record: Homo sapiens; test: Inhibition of NFkappaB activation in human SKBR3 cells at 50 uM after 6 hrs by dual luciferase reporter gene assay relative to control; type: cell-based; procedure, shortened: as §1
[8] = Cytotoxicity against human MDA-MB-231 cells assessed as cell viability at 50 uM after 6 hrs by CellTiter Glo luminescent assay relative to control; type: cell-based; conditions: read-out: Activity
Procedure, shortened: (§2)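 Cells seeded at 5 x 10^3 per well and exposed for 6 h to the compound (10, 25, 50 or 100 µM) or to DMSO vehicle. Viability was read as intracellular ATP by CellTiter Glo luminescence.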

[9] = Cytotoxicity against human EJM cells assessed as cell viability at 20 uM after 6 hrs by CellTiter Glo luminescent assay relative to control; type: cell-based; conditions: read-out: Activity
[10] = Cytotoxicity against human SKBR3 cells assessed as cell viability at 50 uM after 6 hrs by CellTiter Glo luminescent assay relative to control; type: cell-based, SK-BR-3; conditions: read-out: Activity; procedure, shortened: as §2
[11] = molecular target: T3, Mitogen-activated protein kinase kinase kinase 14; test: Inhibition of NIK-induced NFkappaB activation in human EJM cells at 50 uM after 6 hrs by dual luciferase reporter gene assay relative to control; type: cell-based; procedure, shortened: as §1
Target sequence in this assay (Q99558 whole entry, looked up, the tested form may be a part): as the sequence (Q99558 whole entry, the tested form may be a part) above

Homo sapiens [12] = species on record: Homo sapiens; test: Inhibition of NFkappaB activation in human SKBR3 cells at 100 uM after 6 hrs by dual luciferase reporter gene assay relative to control; type: cell-based; procedure, shortened: as §1
[13] = Cytotoxicity against human EJM cells assessed as cell viability at 50 uM after 6 hrs by CellTiter Glo luminescent assay relative to control; type: cell-based; conditions: read-out: Activity; procedure, shortened: as §2
[14] = Cytotoxicity against human SKBR3 cells assessed as cell viability at 100 uM after 6 hrs by CellTiter Glo luminescent assay relative to control; type: cell-based, SK-BR-3; conditions: read-out: Activity; procedure, shortened: as §2
[15] = molecular target: T3, Mitogen-activated protein kinase kinase kinase 14; test: Inhibition of NIK-induced NFkappaB activation in human EJM cells at 100 uM after 6 hrs by dual luciferase reporter gene assay relative to control; type: cell-based; procedure, shortened: as §1
Target sequence in this assay (Q99558 whole entry, looked up, the tested form may be a part): as the sequence (Q99558 whole entry, the tested form may be a part) above

[16] = Cytotoxicity against human EJM cells assessed as cell viability at 100 uM after 6 hrs by CellTiter Glo luminescent assay relative to control; type: cell-based; conditions: read-out: Activity; procedure, shortened: as §2
MDA-MB-231 [17] = test: Inhibition of NFkappaB activation in human MDA-MB-231 cells at 100 uM after 6 hrs by dual luciferase reporter gene assay relative to control; type: cell-based; procedure, shortened: as §1
[18] = Cytotoxicity against human MDA-MB-231 cells assessed as cell viability at 100 uM after 6 hrs by CellTiter Glo luminescent assay relative to control; type: cell-based; conditions: read-out: Activity; procedure, shortened: as §2

| IC50 [1] [µM] | IC50 [2] [µM] | IC50 [3] [µM] | IC50 [4] [µM] | inhibition [5] [%] | inhibition [11] [%] | inhibition [15] [%] | Structure (SMILES) | inhibition (MDA-MB-231 [6]) [%] | inhibition (Homo sapiens [7]) [%] | viability at 6 h, 50 µM [8] [%] | viability at 6 h, 20 µM [9] [%] | viability at 6 h, 50 µM [10] [%] | inhibition (Homo sapiens [12]) [%] | viability at 6 h, 50 µM [13] [%] | viability at 6 h, 100 µM [14] [%] | viability at 6 h, 100 µM [16] [%] | inhibition (MDA-MB-231 [17]) [%] | viability at 6 h, 100 µM [18] [%] |
| --- | --- | --- | --- | --- | --- | --- | --- | --- | --- | --- | --- | --- | --- | --- | --- | --- | --- | --- |
| 0.09 | > 100 | > 100 | > 100 | 89.3 |  |  | O=C(Nc1cc(Cl)c2c(c1)[nH]c1cnccc12)c1cccnc1 | 87.9 | 3.6 | ≥ 80 | ≥ 80 | ≥ 80 |  |  |  |  |  |  |
| 37.9 | > 100 | 61.1 | > 100 |  | 10.4 |  | Cc1n[nH]c(N)c1-c1ccc(Cl)cc1 | 29.9 |  | ≥ 80 |  |  | 4.2 | ≥ 80 | ≥ 80 |  |  |  |
| > 100 | > 100 | 24.3 | > 100 |  |  | 68.9 | Cc1nn(C(=O)C2CC2)c(N)c1-c1ccc(Cl)c(Cl)c1 | 5.8 | 3.66 | ≥ 80 |  | ≥ 80 |  |  |  | ≥ 80 |  |  |
| > 100 | > 100 | 23 | > 100 |  | 75.2 |  | Cc1nn(C(=O)c2ccccc2)c(N)c1-c1ccc(Cl)c(Cl)c1 |  |  |  |  |  | 0.31 | ≥ 80 | ≥ 80 |  | 13.8 | ≥ 80 |
